# Test results as given in ChEMBL document CHEMBL1128482, “Syntheses, calcium channel agonist-antagonist modulation activities, and voltage-clamp studies of isopropyl 1,4-dihydro-2,6-dimethyl-3-nitro-4-pyridinylpyridine-5-carboxylate racemates and enantiomers” (J Med Chem, 1995).
# Key:
# [1] = species: Cavia porcellus; test: Calcium channel agonist activity in guinea pig left atrium (GPLA) at 10e-5 M; format: functional; details: Cardiac atrium
# In short: (§1)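 Isolated guinea pig left atrium: positive inotropic response was taken as the percentage increase in contractile force over the tissue's basal force measured without test compound.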
# [2] = species: Cavia porcellus; test: Calcium channel agonist activity in guinea pig ileum longitudinal smooth muscle (GPILSM) at 10e-5 M; format: functional, organism-based
# [3] = species: Cavia porcellus; test: Calcium channel agonist activity in guinea pig left atrium (GPLA) at 10e-6 M; format: functional; details: Cardiac atrium; in short: as §1
# [4] = species: Cavia porcellus; test: Calcium channel agonist activity in guinea pig ileum longitudinal smooth muscle (GPILSM) at 10e-7 M; format: functional, organism-based
# [5] = species: Cavia porcellus; test: Calcium channel agonist activity in guinea pig left atrium (GPLA) at 10e-7 M; format: functional; details: Cardiac atrium; in short: as §1
# [6] = species: Cavia porcellus; test: Calcium channel agonist activity in guinea pig left atrium (GPLA) at 10e-8 M; format: functional; details: Cardiac atrium; in short: as §1
# [7] = species: Cavia porcellus; test: Calcium channel agonist activity in guinea pig ileum longitudinal smooth muscle (GPILSM) at 10e-6 M; format: functional, organism-based
# [8] = species: Cavia porcellus; test: Calcium channel antagonist activity in guinea pig ileum longitudinal smooth muscle (GPILSM) at 10e-6 M; format: functional, organism-based
# [9] = species: Cavia porcellus; test: Calcium channel agonist activity in guinea pig left atrium (GPLA) at 10e-9 M; details: Cardiac atrium
# [10] = species: Cavia porcellus; test: Calcium channel agonist activity in guinea pig left atrium (GPLA) at 10e-8 M; details: Cardiac atrium
# [11] = species: Cavia porcellus; test: Calcium channel antagonist activity in guinea pig ileum longitudinal smooth muscle (GPILSM) at 10e-7 M; format: functional, organism-based
compound,measurement,setting,value
CC1=NC(C)=C([N+](=O)[O-])C(c2cccnc2)/C1=C(\O)OC(C)C (racemic),EC50,[1],28.5 µM
same,EC50,[2],48 µM
CC1=NC(C)=C([N+](=O)[O-])C(c2ccncc2)/C1=C(\O)OC(C)C (racemic),EC50,[3],8.05 µM
same,EC50,[2],35 µM
COC(=O)C1=C(C)NC(C)=C([N+](=O)[O-])C1c1ccccc1C(F)(F)F (centres undefined),EC50,[4],0.23 µM
same,EC50,[5],0.77 µM
CC1=NC(C)=C([N+](=O)[O-])C(c2ccccn2)/C1=C(\O)OC(C)C (racemic),EC50,[3],9.67 µM
same,EC50,[6],0.0458 µM
same,EC50,[7],5.27 µM
same,IC50,[8],4.87 µM
CC1=NC(C)=C([N+](=O)[O-])C(c2ccccn2)/C1=C(\O)OC(C)C (centres undefined),EC50,[9],0.00446 µM
same,EC50,[7],5.27 µM
same,EC50,[10],0.0458 µM
same,IC50,[11],0.207 µM
